Compound activity deposited in PubChem by Broad Institute.
T cruzi HTS = inhibitors of intracellular Trypanosoma cruzi, primary screen, cell-based, plate reader, single point, set 2; intracellular Trypanosoma cruzi in host cells; activity score (inhibition), % at 5.01 µM; 22,000 compounds, 4.9% hits; in the data active means activity score above about 55%;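 further: parasites and compound incubated about four days before reading; 0% = median of neutral control wells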
A1 apoptosis 2 = A1 inhibitors via caspase activation, primary screen, cell-based, luminescence, HTS, two replicates; MEF A1-2A-BIM cells, caspase-Glo luminescence, 3 h; percent of clofoctol response, DMSO zero; 24,000 tested, under 10 active; caspase activation, % (no concentration beside the values); in the data active means caspase activation above about 5.9%
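Material: mouse embryonic fibroblasts co-expressing A1 and BIM (A1-2A-BIM), primed for A1 dependence / Quantity: 2500 cells/well / Buffer or medium: RPMI-1640 growth medium with 10% FBS / Doses: 50 nL compound per well, pinned / Schedule: 3 h compound exposure at 37 °C / Signal: Caspase-Glo luminescence (DEVD substrate) / Measure: Caspase-3/7 activation, seen as rise in luminescence signal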
INS-1E rescue = protection of INS-1E cells from cytokine death, primary screen, ATP luminescence, single point; INS-1E cytokine-induced death, 48 h; normalised: neutral wells 0, positive control 100; protection from cytokine-induced ATP loss, % at 10 µM; 20,000 compounds, 0.1% hits; AID 488910, 2010;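 active means mean replicate protection from cytokine-induced ATP loss at least 50% and at least 75% of replicates each reaching 50%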
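Assay system: INS-1E rat cells / Quantity: 8000 cells per well / Medium: RPMI without phenol red, 5% FBS / Probe or stimulus: three-cytokine cocktail (IFN-γ, TNF-α, IL-1β) / Dosing: one compound concentration, pin transfer / Timing: 48 h co-treatment, 10 min post-lysis read / Technique: CellTiter-Glo luminescence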
Numbers without * were called inactive. Shown is part of a subset that was picked to be rich in hits.

How did C[C@H](CO)N1C[C@H](C)[C@H](CN(C)Cc2ccc(C(F)(F)F)cc2)Oc2ccc(NC(=O)Nc3ccc(F)cc3)cc2CC1=O do in these assays?
T cruzi HTS: 78*; INS-1E rescue: -18

What do the screens show for `C[C@@H]1CN([C@@H](C)CO)C(=O)c2cccc(NC(=O)Nc3ccc(C(F)(F)F)cc3)c2O[C@@H]1CN(C)CC1CC1`?
T cruzi HTS: -17; A1 apoptosis 2: -1; INS-1E rescue: -19

What do the screens show for `C[C@H](CO)N1C[C@H](C)[C@@H](CN(C)Cc2ccc(C(=O)Nc3ccccc3N)cc2)Oc2c(cccc2N(C)C)C1=O`?
T cruzi HTS: 6; A1 apoptosis 2: 3; INS-1E rescue: -1

Results for O=C(CCCCC(=O)NN=C1CCCCCC1)NO ?
T cruzi HTS: 3; A1 apoptosis 2: 0; INS-1E rescue: 2

How did O=C(NO)c1ccc(C(=O)N/N=C/c2ccc(-c3ccccc3)c(F)c2)cc1 do in these assays?
A1 apoptosis 2: -1

How did C=CC[C@@]1(C(=O)N(C)C)N=C(c2ccc(OCCCO)cc2)O[C@@H]1c1ccccc1 do in these assays?
A1 apoptosis 2: 0

How did C[C@H](CO)N1C[C@H](C)[C@@H](CN(C)Cc2ccc(C(F)(F)F)cc2)Oc2ccc(NS(=O)(=O)c3ccc(Cl)cc3)cc2CC1=O do in these assays?
A1 apoptosis 2: 0

How did N#Cc1ccc(/C=N/NC(=O)CCCCCCC(=O)Nc2ccccc2O)cc1 do in these assays?
T cruzi HTS: -11; A1 apoptosis 2: -1; INS-1E rescue: 4

Results for O=C(NO)c1cccc(C(=O)N/N=C/c2ccccc2)c1 ?
T cruzi HTS: -10; A1 apoptosis 2: -1; INS-1E rescue: 9

How did C[C@@H]1CN([C@H](C)CO)C(=O)c2cccc(NS(=O)(=O)c3ccccc3)c2O[C@H]1CN(C)Cc1ccc(C(=O)Nc2ccccc2N)cc1 do in these assays?
T cruzi HTS: 47; INS-1E rescue: -10

What do the screens show for `C[C@@H]1CCCCO[C@@H](CN(C)C(=O)C2CCCCC2)[C@@H](C)CN([C@H](C)CO)C(=O)c2cc(NC(=O)Nc3ccc(C(F)(F)F)cc3)ccc2O1`?
T cruzi HTS: 77*; INS-1E rescue: -25

Results for CC(C)(C)OC(=O)N1CCC[C@H]1/C=N/NC(=O)c1cccc(C(=O)NO)c1 ?
T cruzi HTS: -11; INS-1E rescue: -1

How did C[C@@H]1CCCCO[C@@H](CN(C)Cc2ccc(Cl)c(Cl)c2)[C@@H](C)CN([C@@H](C)CO)C(=O)c2cc(NS(=O)(=O)c3ccc(F)cc3)ccc2O1 do in these assays?
A1 apoptosis 2: 0

How did C[C@@H]1CN([C@H](C)CO)C(=O)c2cccc(NC(=O)Nc3ccccc3)c2O[C@@H]1CN(C)Cc1ccc(C(=O)Nc2ccccc2N)cc1 do in these assays?
T cruzi HTS: 70*; A1 apoptosis 2: 1; INS-1E rescue: 17

What do the screens show for `O=C1O[C@H](c2ccccc2)[C@H](c2ccccc2)N2[C@H]1[C@@H](C(=O)N1CCCCCCC1)[C@]1(C(=O)Nc3ccc(C#CCCO)cc31)[C@H]2c1ccccc1OCCO`?
A1 apoptosis 2: 0

How did C[C@@H]1CN([C@H](C)CO)C(=O)c2cccc(NC(=O)c3ccncc3)c2O[C@@H]1CN(C)Cc1ccncc1 do in these assays?
T cruzi HTS: -22; A1 apoptosis 2: 0; INS-1E rescue: 12

How did C[C@@H]1CN([C@H](C)CO)C(=O)Cc2cc(NC(=O)NC3CCCCC3)ccc2O[C@H]1CN(C)Cc1ccc(-c2ccccc2)cc1 do in these assays?
T cruzi HTS: 75*; INS-1E rescue: -27

What do the screens show for `C[C@H]1CN([C@@H](C)CO)C(=O)Cc2cc(NC(=O)NC3CCCCC3)ccc2O[C@@H]1CN(C)S(=O)(=O)c1cccs1`?
T cruzi HTS: -6; A1 apoptosis 2: 1; INS-1E rescue: 2

How did O=C(NO)c1ccc(C(=O)N/N=C/c2ccccc2O)cc1 do in these assays?
T cruzi HTS: -31; A1 apoptosis 2: -1; INS-1E rescue: 9

Results for C=CCOC(=O)[C@H]1[C@@H]2C(=O)O[C@@H](c3ccccc3)[C@@H](c3ccccc3)N2[C@@H](c2ccc(OCCOC(=O)[C@@H]3C[C@@H]4C(=O)N5CCC[C@H]5C(=O)N4[C@@H]3c3cccc(OCCO)c3)cc2)[C@]12C(=O)Nc1ccc(I)cc12 ?
A1 apoptosis 2: 1

How did Cc1noc(C)c1S(=O)(=O)Nc1ccc2c(c1)C(=O)N([C@H](C)CO)C[C@H](C)[C@@H](CN(C)Cc1ccc(C(=O)Nc3ccccc3N)cc1)O2 do in these assays?
T cruzi HTS: 68*; A1 apoptosis 2: 1; INS-1E rescue: -14

How did Cc1noc(C)c1S(=O)(=O)Nc1ccc2c(c1)CC(=O)N([C@@H](C)CO)C[C@@H](C)[C@@H](CN(C)Cc1ccc(Cl)c(Cl)c1)O2 do in these assays?
T cruzi HTS: 61*; INS-1E rescue: -9
